For 18 molecules, viability, differential viability (reversal) and inhibition results are on record in PubChem BioAssay.

The source made the active and inactive calls.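 Rule for the calls, unless noted: active = viability loss from added drug above about 55%, and viability with drug at most 40%, in both replicates (limit read from the data, passing the limit was not always enough); inconclusive = both conditions met in only one replicate; inactive = neither replicate meets both conditions.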

Experiment [1] can be described thus: reduced viability of SK-BR-3 breast cancer cells – cell-based, 24 h, human, pilot screen (AID 572;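 active = viability at or below 10% of carrier control in both of two separate runs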;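 note: compound exposure lasted between 18 and 24 h rather than exactly 24 h; 100% = carrier-treated control wells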). As to conditions: SK-BR-3 viability, CellTiter-Glo luminescence, at 10 µM, stronger effect = lower value.
Experiment [2] is described as follows: HUVEC growth inhibition – cell-based, human, primary screen (AID 575;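 active = viability at or below 30% in both replicate assays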;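 note: 100% = median of untreated cell wells with 0.1% DMSO on each plate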). As to conditions: HUVEC proliferation, CellTiter-Glo luminescence, 72 h; at 10 µM; stronger effect = lower value. The method in brief:
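Assay system: primary human umbilical vein endothelial cells / Buffer or medium: endothelial basal medium with 2% FBS plus growth supplements / Compound dosing: one dose, 10 µM final, 0.1% DMSO / Timing: 72 h treatment at 37 °C / Signal: CTG luminescence / Benchmarks: 32 DMSO-only cell-control wells (high), 32 MePR drug-control wells (low) per plate / Plate: collagen-coated 384-well format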
A general note: Cellular ATP, detected with luciferase, serves as a proxy for viable cell number.

A short description of experiment [3]: H69AR cell proliferation blockers – human, duplicate replicates, primary screen (AID 580;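 active = viability at or under a set limit in both replicates, limit being median viability minus 3 SD, cut at about 48% in these data, passing the limit was not always enough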;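 note: 100% = mean luminescence of untreated wells and 0% = no signal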). The conditions noted are these: H69AR lung tumor cells viability, ATP luminescence, 72 h; at 10 µM; stronger effect = lower value.
Experiment [4] is described as follows: MRP1 drug-resistance reversers in H69AR cells – cell-based, doxorubicin co-treatment, pilot screen (AID 601). As to conditions: CellTiter-Glo, 72 h, at 10 µM; for differential viability (reversal): stronger effect = higher value.
Experiment [5] can be described thus: yeast transport mutant growth inhibition pilot in 384-well plates, post-Golgi transport modulator project (AID 636; in the data active = inhibition above about 31%). As to conditions: absorbance 615 nm, about 18 h, stronger effect = higher value.
Experiment [6] in a line: growth suppression of yeast trafficking mutant, preliminary HTS, modulators of trafficking downstream of Golgi apparatus project, 1536-format plate, OD 615 nm (AID 637; in the data active = inhibition above about 30%). As to conditions: yeast transport mutant growth, absorbance 615 nm, 18 h; stronger effect = higher value.
The mark [7] stands for this setting: H69AR cells + 2 uM doxorubicin, measured here: viability with 2 uM doxorubicin, stronger effect = lower value.
Where [8] appears, read: H69AR cells, compound alone cytotoxicity.

Turning to `O=C(c1ccc(S(=O)(=O)N2CCC(c3nc4ccccc4s3)CC2)cc1)N1CCOCC1`, the viability in experiment [1] was 97% (inactive); in experiment [2], 100% (inactive); in experiment [3] it was 71.4% (inactive); in experiment [4] (setting [7]), 100%; in experiment [4] (setting [8]) it was 71.4%. Also, the differential viability (reversal) in experiment [4] (H69AR cells + 2 uM doxorubicin) was -28.7% (inactive). Moreover, the inhibition was -5.34% (inactive) in experiment [5] and 3.64% (inactive) in experiment [6].
For `c1ccc2c(NC3CCCC3)nnc(NC3CCCC3)c2c1`, the viability in experiment [1] is 60% (inactive); in experiment [2], 83.1% (inactive); in experiment [3], 91.4% (inactive); in experiment [4] (setting [7]), 89.6%; in experiment [4] (setting [8]), 91.4%. In addition, the differential viability (reversal) in experiment [4] (H69AR cells + 2 uM doxorubicin) was 1.81% (inactive). Further, the inhibition is -0.92% (inactive) in experiment [5] and -7.46% (inactive) in experiment [6].
For `NC(=O)c1ccsc1NC(=O)COC(=O)Cc1ccsc1`, the viability was 87% (inactive) in experiment [1]; 100% (inactive) in experiment [2]; 110% (inactive) in experiment [3]; 110% in experiment [4] (setting [7]); 110% in experiment [4] (setting [8]). In experiment [4] (H69AR cells + 2 uM doxorubicin), the differential viability (reversal) is -0.11% (inactive). Moreover, the inhibition in experiment [5] was -4.25% (inactive); in experiment [6], 1.27% (inactive).
For `CSCCC(NC(=O)CCN1C(=O)c2ccccc2C1=O)C(=O)O` (centres undefined), the viability in experiment [1] was 85% (inactive); in experiment [2], 101% (inactive); in experiment [3], 98.5% (inactive); in experiment [4] (setting [7]), 84.7%; in experiment [4] (setting [8]), 98.5%. Also, in experiment [4] (H69AR cells + 2 uM doxorubicin), the differential viability (reversal) is 13.8% (inactive). Further, the values for the inhibition in experiment [5] and in experiment [6] were -3.01% (inactive) and 6.73% (inactive), respectively.
For the molecule `Cn1cc(C(=O)NC2CCCCCCC2)c(=O)c2cc(S(=O)(=O)N3CCCC3)ccc21`, the viability was 76.5% (inactive) in experiment [1]; 79.8% (inactive) in experiment [2]; 90.9% (inactive) in experiment [3]; 90.6% in experiment [4] (setting [7]); 90.9% in experiment [4] (setting [8]). Further, the differential viability (reversal) in experiment [4] (H69AR cells + 2 uM doxorubicin) was 0.325% (inactive). The values for the inhibition in experiment [5] and in experiment [6] were -5.95% (inactive) and -4.67% (inactive), respectively.
As for `CCOC(=O)c1c(C)[nH]c(C(=O)Cn2c(=O)c3c(ncn3CC)n(Cc3ccccc3)c2=O)c1C`, the viability in experiment [1] is 89% (inactive); in experiment [2], 98% (inactive); in experiment [3] it was 85.2% (inactive); in experiment [4] (setting [7]), 90.1%; in experiment [4] (setting [8]), 85.2%. Further, the differential viability (reversal) in experiment [4] (H69AR cells + 2 uM doxorubicin) is -4.88% (inactive). The figures for the inhibition in experiment [5] and in experiment [6] were -6.35% (inactive) and -2.73% (inactive), respectively.
For the molecule `Cc1nc(Sc2cccn2C)c(C(F)(F)F)c(=O)[nH]1`, the viability in experiment [1] was 105% (inactive); in experiment [2], 102% (inactive); in experiment [3], 96.3% (inactive); in experiment [4] (setting [7]), 83.1%; in experiment [4] (setting [8]), 96.3%. Moreover, the differential viability (reversal) in experiment [4] (H69AR cells + 2 uM doxorubicin) is 13.2% (inactive). The figures for the inhibition in experiment [5] and in experiment [6] were -6.58% (inactive) and 2% (inactive), respectively.
Turning to `COc1ccc(C2c3c(oc4ccccc4c3=O)C(=O)N2Cc2ccncc2)cc1OC` (centres undefined), the viability in experiment [1] was 91% (inactive); in experiment [2], 96.7% (inactive); in experiment [3], 93.7% (inactive); in experiment [4] (setting [7]), 95.8%; in experiment [4] (setting [8]), 93.7%. In experiment [4] (H69AR cells + 2 uM doxorubicin), the differential viability (reversal) is -2.17% (inactive). Also, the results for the inhibition in experiment [5] and in experiment [6] were -7.84% (inactive) and 0.18% (inactive), respectively.
Consider `O=C(CCn1c(=O)oc2ccccc21)N1CCN(c2ccccc2Cl)CC1`, for which the viability in experiment [1] was 72% (inactive); in experiment [2], 54.2% (inactive); in experiment [3] it was 11.2% (active); in experiment [4] (setting [7]), 66.3%; in experiment [4] (setting [8]) it was 11.2%. The differential viability (reversal) in experiment [4] (H69AR cells + 2 uM doxorubicin) is -55.1% (inactive). For the same molecule, the inhibition in experiment [5] was 7.3% (inactive); in experiment [6], -2% (inactive).
As for `CCCCOc1ccc(C(=O)CCN2CCCCC2)cc1`, the viability was 121% (inactive) in experiment [1]; 46% (inactive) in experiment [2]; 66.1% (inactive) in experiment [3]; 41.4% in experiment [4] (setting [7]); 66.1% in experiment [4] (setting [8]). The differential viability (reversal) in experiment [4] (H69AR cells + 2 uM doxorubicin) is 24.7% (inactive). Further, the inhibition was -2.21% (inactive) in experiment [5] and 6.17% (inactive) in experiment [6].
With `COc1cccc(N2CCN(Cc3nc(N)nc(Nc4ccccc4)n3)CC2)c1`, the viability in experiment [1] was 119% (inactive); in experiment [2], 89.1% (inactive); in experiment [3] it was 75.5% (inactive); in experiment [4] (setting [7]) it was 90%; in experiment [4] (setting [8]) it was 75.5%. For the same molecule, the differential viability (reversal) in experiment [4] (H69AR cells + 2 uM doxorubicin) is -14.5% (inactive). Moreover, the inhibition in experiment [5] is -3.77% (inactive); in experiment [6], 0.16% (inactive).
Turning to `O=C(Nc1sccc1C(=O)NCc1ccco1)c1cccnc1`, the viability in experiment [1] is 90% (inactive); in experiment [2], 96.8% (inactive); in experiment [3], 79.6% (inactive); in experiment [4] (setting [7]) it was 84.5%; in experiment [4] (setting [8]), 79.6%. Further, in experiment [4] (H69AR cells + 2 uM doxorubicin), the differential viability (reversal) was -4.98% (inactive). The inhibition in experiment [5] was -0.55% (inactive); in experiment [6], 2.55% (inactive).
With `CN(C)c1ccc(C2C3=C(CCCC3=O)OC3=C2C(=O)CCC3)cc1`, the viability in experiment [1] is 90% (inactive); in experiment [2], 97% (inactive); in experiment [3], 92.5% (inactive); in experiment [4] (setting [7]) it was 89.7%; in experiment [4] (setting [8]), 92.5%. The differential viability (reversal) in experiment [4] (H69AR cells + 2 uM doxorubicin) is 2.78% (inactive). Also, the values for the inhibition in experiment [5] and in experiment [6] were -5.73% (inactive) and -2.18% (inactive), respectively.
As to `CCN(C(=O)c1cccs1)c1nnc(-c2ccncc2)s1`, the viability in experiment [1] was 105% (inactive); in experiment [2], 120% (inactive); in experiment [3] it was 92.5% (inactive); in experiment [4] (setting [7]) it was 85.5%; in experiment [4] (setting [8]), 92.5%. In addition, the differential viability (reversal) in experiment [4] (H69AR cells + 2 uM doxorubicin) was 7.03% (inactive). Also, the inhibition in experiment [5] is -3.33% (inactive); in experiment [6], 2.91% (inactive).
For the molecule `CC(=O)Nc1nc(=S)ss1`, the viability was 135% (inactive) in experiment [1]; 103% (inactive) in experiment [2]; 87.5% (inactive) in experiment [3]; 95.7% in experiment [4] (setting [7]); 87.5% in experiment [4] (setting [8]). In addition, in experiment [4] (H69AR cells + 2 uM doxorubicin), the differential viability (reversal) was -8.28% (inactive). In addition, the values for the inhibition in experiment [5] and in experiment [6] were -1.3% (inactive) and -0.33% (inactive), respectively.
In the case of `CCn1c(SCC(=O)c2ccc(C)cc2)nnc1-c1ccoc1C`, the viability was 89% (inactive) in experiment [1]; 114% (inactive) in experiment [2]; 108% (inactive) in experiment [3]; 99.2% in experiment [4] (setting [7]); 108% in experiment [4] (setting [8]). Moreover, in experiment [4] (H69AR cells + 2 uM doxorubicin), the differential viability (reversal) was 8.75% (inactive). Also, the inhibition in experiment [5] is -5.14% (inactive); in experiment [6], 0.36% (inactive).
`CCC(=O)Nc1ccc(NC(=O)c2ccccn2)cn1`: the viability is 87% (inactive) in experiment [1]; 103% (inactive) in experiment [2]; 98.2% (inactive) in experiment [3]; 84.6% in experiment [4] (setting [7]); 98.2% in experiment [4] (setting [8]). Further, in experiment [4] (H69AR cells + 2 uM doxorubicin), the differential viability (reversal) was 13.6% (inactive). The results for the inhibition in experiment [5] and in experiment [6] were -5.47% (inactive) and -8% (inactive), respectively.
As for `COc1ccc(-c2nc3cc(NC(=O)Cc4ccc(OC)c(OC)c4)ccc3o2)cc1`, the viability is 90.5% (inactive) in experiment [1]; 54.8% (inactive) in experiment [2]; 94.4% (inactive) in experiment [3]; 90.7% in experiment [4] (setting [7]); 94.4% in experiment [4] (setting [8]). In addition, the differential viability (reversal) in experiment [4] (H69AR cells + 2 uM doxorubicin) is 3.68% (inactive). For the same molecule, the inhibition was 0.67% (inactive) in experiment [5] and 2.58% (inactive) in experiment [6].

Broadly, the viability is a read-out of living cells in per cent, often relative to untreated cells. As usually defined, the inhibition is the relative decrease from the control value, in per cent.
